For assay [1], the system named is HT-29. Briefly: Cytotoxicity against human HT-29 cells after 3 days by sulforhodamine B assay. Type of assay: functional. As to conditions: read-out: ED50 (the source's name). A general note: In SRB staining, fixed cells bind dye roughly in proportion to their protein.
For assay [2], the system named is HT-29. Briefly: Induction of apoptosis in human HT-29 cells assessed reduction of mitochondrial membrane potential after 2 hrs by using JC1 staining by fluorescence cell-based assay. Type of assay: functional. As to conditions: HT-29, 2 h, read-out: ED50 (the source's name).
In assay [3] the test system is HL-60. Put plainly: Inhibition of chymotrypsin-like activity of purified human 20S proteasome in HL60 cells using N-succinyl-Leu-Leu-Val-Tyr-AMC as substrate pre-incubated for 10 mins by fluorimetric assay. Type of assay: cell-based. The essentials:
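Enzyme source was a proteasome fraction isolated from HL-60 human leukemia cells. […] Activity is reported as ED50 in μM.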

`COc1cc(O)c2c(c1Cc1ccccc1O)O[C@H](c1ccccc1)CC2=O`: the EC50 in assay [1] (Homo sapiens, HT-29, 72 h) is greater than 20 µM; in assay [2], 13.6 µM. The ED50 in assay [3] is greater than 20 µM.

On to `COc1c(Cc2ccccc2O)c(O)c2c(c1Cc1ccccc1O)O[C@H](c1ccccc1)CC2=O`, for which the EC50 in assay [1] (Homo sapiens, HT-29, 72 h) is greater than 20 µM; in assay [2], 1.6 µM. This compound showed an ED50 in assay [3] of 3.45 µM.

Turning to `CC(C)C[C@H](NC(=O)[C@H](Cc1ccccc1)NC(=O)c1cnccn1)B(O)O` [BORTEZOMIB], the EC50 in assay [1] (Homo sapiens, HT-29, 72 h) was greater than 20 µM.

Take `O=C1C[C@@H](c2ccccc2)Oc2c(Cc3ccccc3O)c(O)c(Cc3ccccc3O)c(O)c21` [DICHAMANETIN]: the EC50 in assay [1] is greater than 20 µM. The compound also returned an ED50 in assay [3] greater than 20 µM.

Consider `O=C1C[C@@H](c2ccccc2)Oc2cc(O)c(Cc3ccccc3O)c(O)c21` [ISOCHAMANETIN], for which, in assay [1] (Homo sapiens, HT-29, 72 h), the EC50 is greater than 20 µM. For the same compound, in assay [3], the ED50 was greater than 20 µM.

Turning to `CC(=O)O[C@H]1C(=O)[C@@]2(C)[C@H]([C@H](OC(=O)c3ccccc3)[C@]3(O)C[C@H](OC(=O)[C@H](O)[C@@H](NC(=O)c4ccccc4)c4ccccc4)C(C)=C1C3(C)C)[C@]1(OC(C)=O)CO[C@@H]1C[C@@H]2O` [PACLITAXEL], the EC50 in assay [1] (Homo sapiens, HT-29, 72 h) was 0.006 µM.

Turning to `O=C1C[C@@H](c2ccccc2)Oc2cc(O)cc(O)c21` [PINOCEMBRIN], the EC50 in assay [1] (Homo sapiens, HT-29, 72 h) is greater than 20 µM. This compound displayed an ED50 in assay [3] of 2.87 µM.

For `CC(C)CNC(=O)/C=C/C=C/CCCCc1ccc2c(c1)OCO2` [PIPERCALLOSINE], the EC50 in assay [1] (Homo sapiens, HT-29, 72 h) is greater than 20 µM; in assay [2], 4.6 µM. In assay [3], this compound came in with an ED50 greater than 20 µM.

Take `O=C1C[C@@H](c2ccccc2)Oc2c(Cc3cc(Cc4cc(Cc5ccccc5O)ccc4O)ccc3O)c(O)c(Cc3ccccc3O)c(O)c21` [SARMENTOSUMIN A]: in assay [1] (Homo sapiens, HT-29, 72 h), the EC50 is greater than 20 µM. For the same compound, the ED50 in assay [3] is greater than 20 µM.

Take `O=C1C[C@@H](c2ccccc2)Oc2c(Cc3ccccc3O)c(O)c(Cc3cc(Cc4cc(Cc5ccccc5O)ccc4O)ccc3O)c(O)c21` [SARMENTOSUMIN B]: in assay [1] (Homo sapiens, HT-29, 72 h), the EC50 was greater than 20 µM. The compound further displayed an ED50 in assay [3] greater than 20 µM.

Consider `O=C1C[C@@H](c2ccccc2)Oc2c(Cc3ccccc3O)c(O)c(Cc3cc(Cc4cc(Cc5cc(Cc6ccccc6O)ccc5O)ccc4O)ccc3O)c(O)c21` [SARMENTOSUMIN C], for which the EC50 is greater than 20 µM in assay [1] (Homo sapiens, HT-29, 72 h) and 2.5 µM in assay [2]. Besides, the ED50 in assay [3] was greater than 20 µM.

For the compound `O=C1C[C@@H](c2ccccc2)Oc2c(Cc3cc(Cc4ccccc4O)ccc3O)c(O)c(Cc3cc(Cc4cc(Cc5ccccc5O)ccc4O)ccc3O)c(O)c21` [SARMENTOSUMIN D], the EC50 in assay [1] (Homo sapiens, HT-29, 72 h) was greater than 20 µM. Besides, the ED50 in assay [3] is greater than 20 µM.
